ChEMBL document CHEMBL3272008, “Synthesis and biological actions of 2-substituted quinolizidines” (J Med Chem, 1976)
Active and inactive are the calls of the source. No cut-off for these calls is given here.

Assays:
Mus musculus [1] = assay: Depression of spontaneous motor activity in Swiss-Webster mouse at 50 mg/kg, ip by photocell cage test relative to control; format: functional; details: route intraperitoneal
Summary of the method: (§1)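 Compound was dissolved in minimal 1.5 M NaH2PO4, diluted with water and given ip. Two mice given the same dose went into each of three photocell actophotometer cages 10 min after the rotarod test started. Counts were taken over 15 min, starting 5 min after placement. A factorial design across cages cancelled differences between units. Results were given as % of control, with significance by Student's t test (p < 0.05).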

Mus musculus [2] = assay: Depression of forced motor activity in Swiss-Webster mouse at 50 mg/kg, ip after 30 mins by rotarod test relative to control; format: functional; details: route intraperitoneal
Summary of the method: (§2)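 Mice were dosed ip with vehicle or compound dissolved in a minimum of 1.5 M NaH2PO4 and diluted with water. On the rotarod, speed was 4 rpm for 30 sec, then 6 rpm for 30 sec, then increased every 30 sec up to a maximum of 50 rpm until the fall. Each mouse had four trials, two per day on two consecutive days, spaced 4–6 hr apart. The fourth trial was run 30 min after dosing. The read-out was trial time (sec) as % of control, with significance by Student's t test (p < 0.05).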

Mus musculus [3] = assay: Depression of forced motor activity in Swiss-Webster mouse at 25 mg/kg, ip after 30 mins by rotarod test relative to control; format: functional; details: route intraperitoneal; summary of the method: as §2
Mus musculus [4] = assay: Depression of spontaneous motor activity in Swiss-Webster mouse at 25 mg/kg, ip by photocell cage test relative to control; format: functional; details: route intraperitoneal; summary of the method: as §1
Mus musculus [5] = assay: Depression of spontaneous motor activity in Swiss-Webster mouse at 12.5 mg/kg, ip by photocell cage test relative to control; format: functional; details: route intraperitoneal; summary of the method: as §1
Mus musculus [6] = assay: Depression of forced motor activity in Swiss-Webster mouse at 12.5 mg/kg, ip after 30 mins by rotarod test relative to control; format: functional; details: route intraperitoneal; summary of the method: as §2
[7] = Acute toxicity in ip dosed Swiss-Webster mouse administered as single dose after 7 days; format: organism-based; details: in vivo
Summary of the method: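 Mice given a single ip dose at each of four dose levels; lethality followed over 7 days; LD50 with 95% confidence limits estimated by the method of Weil. Compounds dissolved in minimal 1.5 M NaH2PO4, diluted with water; haloperidol in minimal 50% (w/v) tartaric acid-water.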

Mus musculus [8] = assay: Depression of forced motor activity in Swiss-Webster mouse at 5 mg/kg, ip after 30 mins by rotarod test relative to control; format: functional; details: route intraperitoneal
Summary of the method: (§3)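 Rotarod in mice: rod at 4 rpm for 30 sec, 6 rpm next 30 sec, then stepped up every 30 sec (max 50 rpm) until fall. Six mice at a time, four trials (two per day, 4–6 hr apart, two consecutive days); vehicle or compound ip 30 min before fourth trial. Time on rod as % of control; Student's t test, p < 0.05.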

Rattus norvegicus [9] = organism: Rattus norvegicus; assay: Increase in heart rate in Wistar rat; format: functional, organism-based
Summary of the method: (§4)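 Male Wistar rats (175–225 g) dosed ip (vehicle dilute NaH2PO4 in water). Gross behaviour observed; respiratory rate, heart rate, rectal temperature and pupil size measured. Three treated rats per dose compared with one control.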

Rattus norvegicus [10] = organism: Rattus norvegicus; assay: Reduction in respiration rate in Wistar rat; format: functional, organism-based; summary of the method: as §4
Rattus norvegicus [11] = assay: Increase in motor activity in Wistar rat at 5 to 30 mg/kg, ip; format: functional, organism-based; summary of the method: as §4
Mus musculus [12] = assay: Depression of spontaneous motor activity in Swiss-Webster mouse at 10 mg/kg, ip by photocell cage test relative to control; format: functional; details: route intraperitoneal
Summary of the method: (§5)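 Spontaneous activity in three photocell cages: two mice given the same ip dose placed per cage 10 min after rotarod start; 15-min count begun 5 min after placement. Each dose run in factorial design across all three cages to offset unit sensitivity. Counts expressed as % of control; Student's t test, p < 0.05.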

Mus musculus [13] = assay: Depression of forced motor activity in Swiss-Webster mouse at 10 mg/kg, ip after 30 mins by rotarod test relative to control; format: functional; details: route intraperitoneal; summary of the method: as §3
Mus musculus [14] = assay: Depression of spontaneous motor activity in Swiss-Webster mouse at 5 mg/kg, ip by photocell cage test relative to control; format: functional; details: route intraperitoneal; summary of the method: as §5
Mus musculus [15] = assay: Depression of spontaneous motor activity in Swiss-Webster mouse at 15 mg/kg, ip by photocell cage test relative to control; format: functional; details: route intraperitoneal; summary of the method: as §5
Mus musculus [16] = assay: Depression of spontaneous motor activity in Swiss-Webster mouse at 60 mg/kg, ip by photocell cage test relative to control; format: functional; details: route intraperitoneal; summary of the method: as §5
Mus musculus [17] = assay: Depression of forced motor activity in Swiss-Webster mouse at 15 mg/kg, ip after 30 mins by rotarod test relative to control; format: functional; details: route intraperitoneal; summary of the method: as §3
Mus musculus [18] = assay: Depression of forced motor activity in Swiss-Webster mouse at 60 mg/kg, ip after 30 mins by rotarod test relative to control; format: functional; details: route intraperitoneal; summary of the method: as §3
Mus musculus [19] = assay: Depression of forced motor activity in Swiss-Webster mouse at 30 mg/kg, ip after 30 mins by rotarod test relative to control; format: functional; details: route intraperitoneal; summary of the method: as §3
Mus musculus [20] = assay: Depression of spontaneous motor activity in Swiss-Webster mouse at 30 mg/kg, ip by photocell cage test relative to control; format: functional; details: route intraperitoneal; summary of the method: as §5
Rattus norvegicus [21] = assay: Depression of motor activity in Wistar rat at 50 mg/kg, ip after 1 to 5 hrs; format: functional, organism-based; set-up: dose 50 mg/kg; summary of the method: as §4
Mus musculus [22] = assay: Depression of forced motor activity in ip dosed Swiss-Webster mouse after 30 mins by rotarod test relative to control; format: functional, organism-based; summary of the method: as §2
Mus musculus [23] = assay: Depression of forced motor activity in Swiss-Webster mouse at 100 mg/kg, ip after 30 mins by rotarod test relative to control; format: functional; details: route intraperitoneal; summary of the method: as §3
Rattus norvegicus [24] = assay: Reduction in respiratory rate in Wistar rat at 50 mg/kg, ip; format: functional, organism-based; set-up: dose 50 mg/kg; summary of the method: as §4
Mus musculus [25] = assay: Depression of spontaneous motor activity in ip dosed Swiss-Webster mouse by photocell cage test relative to control; format: functional, organism-based; summary of the method: as §1
Rattus norvegicus [26] = assay: Reduction in heart rate in Wistar rat at 50 mg/kg, ip; format: functional, organism-based; set-up: dose 50 mg/kg; summary of the method: as §4
Rattus norvegicus [27] = assay: Reduction in body temperature in Wistar rat at 50 mg/kg, ip relative to control; format: functional; details: route intraperitoneal; summary of the method: as §4
Rattus norvegicus [28] = assay: Increase in pupil size in Wistar rat at 50 mg/kg, ip; format: functional, organism-based; set-up: dose 50 mg/kg; summary of the method: as §4
Rattus norvegicus [29] = assay: Reduction in ptosis in Wistar rat at 50 mg/kg, ip after 1 to 5 hrs; format: functional, organism-based; set-up: dose 50 mg/kg; summary of the method: as §4
Mus musculus [30] = assay: Depression of spontaneous motor activity in Swiss-Webster mouse at 100 mg/kg, ip by photocell cage test relative to control; format: functional; details: route intraperitoneal; summary of the method: as §5
Rattus norvegicus [31] = assay: Induction of ptosis in Wistar rat at 25 mg/kg, ip after 2 hrs; format: functional, organism-based; set-up: dose 25 mg/kg
Summary of the method: (§6)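 Male Wistar rats (175–225 g) were injected ip, with three treated rats and one control per dose. Compounds were in minimal 1.5 M NaH2PO4 diluted with water; the reference drug was in minimal 50% (w/v) tartaric acid-water. Gross behavior was observed. Respiratory rate, heart rate, rectal temperature and pupil size were measured at time points after dosing.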

Mus musculus [32] = assay: Depression of forced motor activity in Swiss-Webster mouse at 6.25 mg/kg, ip after 30 mins by rotarod test relative to control; format: functional; details: route intraperitoneal; summary of the method: as §2
Rattus norvegicus [33] = assay: Induction of ptosis in Wistar rat at 25 mg/kg, ip after 0.5 to 1 hr; format: functional, organism-based; set-up: dose 25 mg/kg; summary of the method: as §6
Rattus norvegicus [34] = assay: Increase in salivation in Wistar rat at 25 mg/kg, ip after 2 hrs; format: functional, organism-based; set-up: dose 25 mg/kg; summary of the method: as §6
Rattus norvegicus [35] = assay: Reduction in heart rate in Wistar rat at 25 mg/kg, ip; format: functional, organism-based; set-up: dose 25 mg/kg; summary of the method: as §6
Rattus norvegicus [36] = assay: Reduction in respiratory rate in Wistar rat at 25 mg/kg, ip; format: functional, organism-based; set-up: dose 25 mg/kg; summary of the method: as §6
Mus musculus [37] = assay: Depression of spontaneous motor activity in Swiss-Webster mouse at 6.25 mg/kg, ip by photocell cage test relative to control; format: functional; details: route intraperitoneal; summary of the method: as §1
Rattus norvegicus [38] = assay: Increase in salivation in Wistar rat at 25 mg/kg, ip after 0.5 to 1 hr; format: functional, organism-based; set-up: dose 25 mg/kg; summary of the method: as §6
Rattus norvegicus [39] = assay: Reduction in rectal temperature in Wistar rat at 25 mg/kg, ip relative to control; format: functional; details: route intraperitoneal; summary of the method: as §6
Mus musculus [40] = assay: Acute toxicity in ip dosed Swiss-Webster mouse assessed as intense and prolonged convulsions administered as single dose after 72 hrs; format: organism-based; details: in vivo
Rattus norvegicus [41] = assay: Depression of motor activity in Wistar rat at 25 mg/kg, ip; format: functional, organism-based; set-up: dose 25 mg/kg; summary of the method: as §6

Row | SMILES | Activity (Mus musculus [1]) [%] | Activity (Mus musculus [2]) [%] | Activity (Mus musculus [3]) [%] | Activity (Mus musculus [4]) [%] | Activity (Mus musculus [5]) [%] | Activity (Mus musculus [6]) [%] | LD50 at 168 h [7] [mg/kg] | Activity (Mus musculus [22]) | Activity (Mus musculus [23]) [%] | Activity (Mus musculus [25]) | Activity (Mus musculus [30]) [%] | other results
1 | O[C@@]1(c2ccc(C(F)(F)F)cc2)CCN2CCCCC2C1 (single isomer, unassigned) | 45.2 | 83.5 | 92.3 | 82.7 | 49.7 | 99.3 | 130 |  |  |  |  | 
2 | O[C@@]1(c2ccc(Cl)cc2)CCN2CCCCC2C1 (single isomer, unassigned) |  |  | 87.6 | 22.5 |  |  | 67.5 |  |  |  |  | Activity (Mus musculus [8]): 105.9%; Activity (Rattus norvegicus [9]): Active; Activity (Rattus norvegicus [10]): Active; Activity (Rattus norvegicus [11]): inactive; Activity (Mus musculus [12]): 439.6%; Activity (Mus musculus [13]): 101.9%; Activity (Mus musculus [14]): 526.8%
3 | O[C@@]1(c2cccc(Cl)c2)CCN2CCCCC2C1 (single isomer, unassigned) |  |  |  |  |  |  | 180 |  |  |  |  | Activity (Mus musculus [15]): 166.7%; Activity (Mus musculus [16]): 44.3%; Activity (Mus musculus [17]): 96.5%; Activity (Mus musculus [18]): 51.4%; Activity (Mus musculus [19]): 105%; Activity (Mus musculus [20]): 154.9%
4 | O[C@]1(c2ccc(Cl)cc2)CCN2CCCCC2C1 (some centres undefined) | 18.1 | 26.7 | 71.3 | 19.4 |  |  | 229 | Dose-dependent effect | 9.7 | Dose-dependent effect | 2.6 | Activity (Rattus norvegicus [21]): Active; Activity (Rattus norvegicus [24]): Active; Activity (Rattus norvegicus [26]): Active; T (Rattus norvegicus [27]): 1 °C; Activity (Rattus norvegicus [28]): Active; Activity (Rattus norvegicus [29]): Active
5 | O=C(c1ccc(F)cc1)[C@H]1CCN2CCCC[C@@H]2C1 (single isomer, unassigned) |  |  | 23 | 10.2 | 48.5 | 55.5 | 86.1 | Dose-dependent effect |  | Dose-dependent effect |  | Activity (Rattus norvegicus [31]): inactive; Activity (Mus musculus [32]): 65.6%; Activity (Rattus norvegicus [33]): Active; Activity (Rattus norvegicus [34]): inactive; Activity (Rattus norvegicus [35]): Active; Activity (Rattus norvegicus [36]): Active; Activity (Mus musculus [37]): 95.6%; Activity (Rattus norvegicus [38]): Active; T (Rattus norvegicus [39]): 2.9 °C; Activity (Mus musculus [40]): Toxic; Activity (Rattus norvegicus [41]): Active
6 | O[C@@]1(c2cccc(C(F)(F)F)c2)CCN2CCCCC2C1 (single isomer, unassigned) | 111 | 100.5 | 97.9 | 119 |  |  | 262 |  | 29.6 |  | 5.5 | 
